# SDO1 yeast rescue: compounds rescuing growth of sdo1-depleted yeast, bone marrow failure model. S. cerevisiae sdo1-depleted JHY4D growth rescue, OD600 30 h; stronger effect = higher value; pdr5 snq2 efflux-pump mutant strain. z-score at 10 µM. 140,000 compounds, 0.21% hits. AID 817;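 active = z-score above 3 at both the 24 hr and the 30 hr optical density reads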;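 note: z-score against mean and SD of all compound wells on the same plate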
# bCat KO growth: beta-catenin-lacking colon tumor cell growth suppression. AID 818. 140,000 compounds, 1.5% hits. HCT116 beta-catenin knockout viability, CellTiter-Glo, 60 h; stronger effect = lower value. viability, % at 10 µM;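 active = viability at or under a set limit, the compound median less 4 SD, cut at about 6% in these data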;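 note: 0% = Hyamine 1622 control at 20 µM and 100% = untreated cell control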
# BB579 growth dn: chemicals that inhibit yeast BB579 growth in restrictive medium (lifespan-shortening candidates) | S. cerevisiae BB579 growth, OD615, 48 h | inhibition, % at 10 µM | 140,000 compounds, 0.51% hits;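 active = inhibition above a set limit, 3 SD over the mean compound inhibition, cut at about 44% in these data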
#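 Detection: OD615 turbidity measurement; Material: Saccharomyces cerevisiae DeaD strain BB579, replicative lifespan model yeast; Timing: 48 h exposure, 30 °C; Doses: single 10 µM dose; Medium: CSMM-D restrictive synthetic medium containing dextrose (glucose); Controls: amphotericin B at 10 µg/mL as positive control.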
# Yeast lifespan up: extends the lifespan of yeast; S. cerevisiae growth with nicotinamide, OD615; deaD strain in restrictive glucose medium; inhibition of the nicotinamide effect, % at 10 µM; 130,000 compounds, 0.68% hits;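 active = inhibition above a set limit, placed 3 SD over the median of all compounds, cut at about 26% in these data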;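 note: 0% = nicotinamide-treated wells and 100% = cells grown without nicotinamide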
#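 System: DeaD-strain S. cerevisiae / Buffer or medium: CSMM-D, restrictive glucose (dextrose) synthetic minimal medium / Probe or stimulus: nicotinamide, 1.5 mM, co-present with compound / Compound: one concentration, 10 µM, DMSO 0.25% / Incubation: 48 h compound exposure at 30 °C, humidified / Technique: optical density (absorbance) at 615 nm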
# PTEN del growth: growth suppressors of cells with PTEN tumor suppressor deletion. HCT116 PTEN-null viability, CellTiter-Glo, 60 h; stronger effect = lower value. viability, % at 10 µM. 140,000 compounds, 1.2% hits;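 active = viability at or below a set limit, 4 SD under the median of all tested compounds, cut at about 3.7% in these data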;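 note: PTEN knockout HCT116 line with beta catenin targeted HCT116 as companion control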
# The depositor's hits bear a star; . = no result given. This is a sample that favours compounds with a hit; in the whole collection about 2.8% have one here.
SMILES,SDO1 yeast rescue,bCat KO growth,BB579 growth dn,Yeast lifespan up,PTEN del growth
CC(=O)c1c(C)[nH]c(C(=O)OC2CCCCC2=O)c1C (stereo not drawn),1.1,101,-17,142*,80
O=C(Oc1c(CN2CCOCC2)cc(Cl)c2cccnc12)c1ccc(F)cc1,-1.3,5.0*,11,28*,1.9*
O=C1N=c2ccccc2=C1c1c(O)n(-c2cccc(F)c2)[nH]c1=O,-0.36,94,-6,33*,95
COc1cc([N+](=O)[O-])cc(/C=N/NC(=O)C(C)Nc2ccccc2C)c1O (stereo not drawn),0.05,78,-38,2,74
COc1ccc(Cn2c(=O)c3c(nc(NCCO)n3C)n(C)c2=O)cc1,0.61,101,-18,1,86
CCc1cccc(C)c1NC(=S)NCC(c1cccnc1)N1CCOCC1 (stereo not drawn),0.03,82,-14,-2,90
Cc1[nH]c2ccccc2c1/C=N/Nc1nc(Nc2ccc(F)cc2)nc(N2CCOCC2)n1,-1.4,5.8*,-75,-18,3.6*
N#Cc1ccccc1NC(=O)COC(=O)CSc1nc2ccccc2o1,-0.32,89,-5,-7,95
O=C(N/N=C/c1cccc([N+](=O)[O-])c1)C1CC(=O)N(c2ccc(Cl)cc2)C1 (stereo not drawn),-1.2,87,-43,-12,95
CCCNC(=O)COC(=O)c1ccccc1OCc1ccc(Cl)cc1,-0.96,90,15,-13,83
COCCNC(=O)C(c1cccs1)N(C(=O)Cn1nnc2ccccc21)c1ccccc1 (stereo not drawn),0.56,98,-70,1,99
O=C1NCCCc2c1oc1ccc(O)cc21,1.6,70,-7,-7,72
CCCNC(=S)N1CCC(NC(=O)C2CCCCC2)CC1,0.47,115,-20,-15,104
COc1ccc(-c2nnc(SCC(=O)Nc3sc4c(c3C#N)CCCC4)n2-c2ccccc2)cc1,-1.2,3.9*,-30,.,1.7*
Cc1ccc(S(=O)(=O)N2CCN(C(C)C(=O)Nc3ccccc3-c3ccccc3)CC2)cc1 (stereo not drawn),-0.19,80,-19,3,84
COc1cccc(-n2c(C)nc3cc(C(=O)O)ccc32)c1,0.39,105,-69,-8,99
CCOC(=O)c1ccc(N=c2sc(C(=O)OC)cc(=O)n2Cc2ccco2)cc1,-1.8,2.2*,-13,-4,2.2*
CC1CCCC2(C1)NC(=S)N(c1ccccc1)N2 (stereo not drawn),-1.3,77,87*,-32,77
CCOCCOCCC(C(=O)OCC)P(=O)(c1ccccc1)c1ccccc1 (stereo not drawn),0.07,98,-57,-3,98
COc1cc2nc(N3CCN(C(=O)C4COc5ccccc5O4)CC3)nc(N)c2cc1OC (stereo not drawn),0.44,4.6*,-40,4,9
Cc1ccc(S(=O)(=O)C2C(=O)N(C)C3(C)CC2c2ccccc2O3)cc1C (stereo not drawn),-0.99,89,-32,-2,102
Cc1ccc(S(=O)(=O)N2CCN(CC(=O)N/N=C/c3ccco3)CC2)cc1,0.12,87,-8,7,101
CC(C)N1C(=O)C(Cc2nc3ccccc3c(=O)n2-c2ccccc2)c2ccccc21 (stereo not drawn),-1.4,62,-28,38,66
O=C(CCN1CCc2ccccc2C1)Nc1ccc(F)cc1,-0.33,95,-49,0,94
O=C(NN1C(=O)c2ccccc2C1=O)C1C2CCCCC21 (stereo not drawn),-0.62,95,-18,41*,114
SMILES,SDO1 yeast rescue,bCat KO growth,BB579 growth dn,Yeast lifespan up,PTEN del growth
COc1ccc(C(=O)OC2CCN(c3ncc(C(F)(F)F)cc3Cl)CC2)cc1,0.85,3.4*,-40,-14,57
CCCCSc1nnc([C@@H](NC(=O)OC(C)(C)C)C(C)C)o1,0.02,77,3,4,85
CS(=O)(=O)N1CCN(C(=O)c2ccccc2F)CC1,0.87,96,50*,-7,98
O=C(N/N=C/c1cccc([N+](=O)[O-])c1)c1cc2ccccc2o1,-0.68,3.8*,-14,9,2.2*
COc1cc2c3nnc(-c4ccc(F)cc4)c-3cn(Cc3ccccc3)c2cc1OC,0.75,1.1*,-4,-5,1.6*
Cc1cc(OCC(=O)O)c2cccc(C)c2n1,1.1,87,-2,-9,101
COc1ccc(CCNC(=O)CSc2nnc(-c3ccc(F)cc3)c3ccccc23)cc1OC,0.01,85,-34,-2,94
Cc1csc(SCC(=O)NC23CC4CC(CC(C4)C2)C3)n1,-1.1,95,-59,39*,.
CSc1ncccc1C(=O)OCC(=O)Nc1cc(C(F)(F)F)ccc1N1CCOCC1,-1.2,88,-71,-18,80
O=C(Nc1nc(-c2ccccc2)cs1)c1ccccc1NS(=O)(=O)c1ccc(F)cc1,-1.9,4.4*,-19,12,5
Cc1cc(C(=O)COC(=O)c2ccc[nH]c2=O)c(C)n1C,-0.08,94,-9,5,96
C=C(C)COc1ccc(-c2[nH]ncc2-c2ccc(OC)c(OC)c2)c(O)c1,-0.44,13,-33,-21,12
CCOC(=O)c1c(C)oc2c1c(C(c1cccnc1)N1CCOCC1)c(O)c1ccccc12 (stereo not drawn),-2,24,-16,40*,20
N=c1c2c(ncn1CCN1CCOCC1)Oc1ccc3ccccc3c1C2c1ccccc1 (stereo not drawn),-0.93,1.4*,-9,-9,1.3*
CCCCCc1nc2ccccc2c(=O)n1N,-1.6,96,-15,-7,85
Cc1ccc(C)c(C(=O)Cn2ncc(Cl)c(Cl)c2=O)c1,-0.43,1.8*,-35,8,1.3*
O=C1CSC(c2ccccn2)N1c1ccc2ccccc2c1 (stereo not drawn),0.05,63,-40,-16,65
CCOc1ccc2nc(C)cc(Nc3cccc([N+](=O)[O-])c3)c2c1,0.22,1.5*,-25,1,1.5*
O=C(NCc1ccccn1)[C@H]1C[C@@H]1[C@H](NP(=O)(c1ccccc1)c1ccccc1)c1ccccc1,-0.84,0.8*,1,2,0.6*
CC(C)c1onc(C(=O)N2CCN(C(c3ccccc3)c3ccccc3)CC2)c1[N+](=O)[O-],-0.69,90,0,1,82
O=C(CN1CCCCC1)NC(=O)NCc1ccccc1,0.75,99,-36,6,94
Cc1ccccc1C(=O)N/N=C/c1ccc([N+](=O)[O-])s1,-1.2,3.6*,-17,-4,2.6*
CCOc1cc(/C=N\NC(=O)Cc2ccccc2)ccc1OCC(=O)Nc1ccc(C)c(C)c1,0.2,15,-62,-4,20
Nc1c(N(C(=O)Nc2ccc(Cl)c(Cl)c2)C2CCCC2)c(=O)[nH]c(=O)n1Cc1ccccc1,1.3,1.4*,-10,-6,1.4*
Cc1csc(NC(=O)c2cccn2C)n1,0.67,83,-22,-20,69
COC(=O)c1sc(NC(=O)CCCn2nc([N+](=O)[O-])cc2C)c(C(=O)OC)c1C,-0.83,94,14,-10,94

# Assay outcomes (PubChem)
